Experimental data: ChEMBL document CHEMBL4477190, “Marine-Derived Secondary Metabolite, Griseusrazin A, Suppresses Inflammation through Heme Oxygenase-1 Induction in Activated RAW264.7 Macrophages” (J Nat Prod, 2016)
Active and inactive are the calls of the source.

Key:
[1] = system: RAW264.7; experiment: Reduction in COX2 expression in LPS-stimulated mouse RAW264.7 cells at 5 to 40 uM pre-treated for 6 hrs prior to LPS-challenge measured after 24 hrs by western blot analysis; type: functional, cell-based
How it was run: (§1)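 RAW264.7 macrophages pretreated 6 h with compound, then stimulated 24 h with LPS (500 ng/mL). Nitrite in conditioned medium measured. PGE2 measured by commercial kit. iNOS and COX-2 read by Western blot in RIPA lysates (25 mM Tris-HCl pH 7.6, 150 mM NaCl, 1% NP-40, 1% deoxycholate, 0.1% SDS). Mean ± SD of three experiments.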

[2] = molecular target: T1, Nuclear factor erythroid 2-related factor 2 (Mus musculus) (UniProt Q60795); experiment: Increase in nuclear Nrf2 translocation in LPS-stimulated mouse RAW264.7 cells assessed as nuclear Nrf2 level at 20 and 40 uM measured up to 120 mins by Western blot analysis; type: cell-based
T1 sequence (whole entry): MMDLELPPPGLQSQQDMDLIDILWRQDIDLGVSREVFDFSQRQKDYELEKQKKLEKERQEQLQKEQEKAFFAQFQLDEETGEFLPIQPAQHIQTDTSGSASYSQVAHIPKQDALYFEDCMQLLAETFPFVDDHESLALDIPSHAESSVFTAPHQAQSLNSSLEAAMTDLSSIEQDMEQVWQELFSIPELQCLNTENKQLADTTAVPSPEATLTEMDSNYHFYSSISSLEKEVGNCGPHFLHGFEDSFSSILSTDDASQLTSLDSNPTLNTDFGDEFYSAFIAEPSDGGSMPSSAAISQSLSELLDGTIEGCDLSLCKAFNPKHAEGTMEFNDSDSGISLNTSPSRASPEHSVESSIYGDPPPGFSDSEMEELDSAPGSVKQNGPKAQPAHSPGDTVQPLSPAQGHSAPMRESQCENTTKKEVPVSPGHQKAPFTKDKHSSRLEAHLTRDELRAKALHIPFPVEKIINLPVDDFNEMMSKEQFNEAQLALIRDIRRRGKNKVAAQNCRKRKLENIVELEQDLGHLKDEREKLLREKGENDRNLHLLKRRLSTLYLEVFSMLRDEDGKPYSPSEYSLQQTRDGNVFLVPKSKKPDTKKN
How it was run: (§2)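 Cells exposed to compound at 40 μM for 0–120 min in 20 min steps. Nuclei separated from cytosol with PER-Mammalian Protein Extraction buffer plus protease inhibitor cocktail and 1 mM PMSF. Nuclear and cytoplasmic Nrf2 read by Western blot. Representative blots from three independent experiments.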

[3] = molecular target: Transcription factor p65 (Mus musculus) (UniProt Q04207); experiment: Inhibition of LPS-stimulated DNA binding activity of NF-kappaB p65 in mouse RAW264.7 cells assessed as at 20 and 40 uM pre-treated for 6 hrs prior to LPS-challenge measured after 30 mins by ELISA method; type: cell-based
How it was run: (§3)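 Cells pretreated 6 h with compound, then stimulated 30 min with LPS (500 ng/mL). Nuclear fractions probed by Western blot for p50 and p65. NF-κB DNA binding in nuclear extracts measured by TransAM ELISA kit. Mean ± SD of three experiments.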

[4] = system: RAW264.7; experiment: Reduction in COX2 expression in LPS-stimulated mouse RAW264.7 cells at 5 to 40 uM pre-treated for 6 hrs prior to LPS-challenge measured after 24 hrs by western blot analysis in presence of HO-1 competitive inhibitor SnPP by western blot analysis; type: functional, cell-based
How it was run: (§4)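 RAW264.7 cells pretreated 6 h with compound (40 μM), with or without SnPP (50 μM), then stimulated 24 h with LPS (500 ng/mL). Nitrite in conditioned medium measured. PGE2, TNF-α, IL-1β and IL-6 measured by commercial kit (R&D Systems). iNOS and COX-2 read by Western blot. Mean ± SD of three experiments; one-way ANOVA with Newman−Keuls test.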

[5] = system: RAW264.7; experiment: Antiinflammatory activity in LPS-stimulated mouse RAW264.7 cells assessed as reduction in nitrite production at 5 to 40 uM pre-treated for 6 hrs prior to LPS-challenge measured after 24 hrs in presence of HO-1 competitive inhibitor SnPP by Griess reaction
[6] = system: RAW264.7; experiment: Reduction in IL-1beta mRNA expression in LPS-stimulated mouse RAW264.7 cells at 20 and 40 uM pre-treated for 6 hrs prior to LPS-challenge measured after 24 hrs by real-time PCR analysis; type: functional, cell-based
How it was run: (§5)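 RAW264.7 macrophages pretreated 6 h with compound, then given LPS (500 ng/mL) for 24 h. TNF-α, IL-1β and IL-6 protein measured by commercial kit (R&D Systems). mRNA levels measured by real-time PCR. Mean ± SD of three experiments; one-way ANOVA with Newman−Keuls test.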

[7] = system: RAW264.7; experiment: Antiinflammatory activity in LPS-stimulated mouse RAW264.7 cells assessed as reduction in nitrite production at 5 to 40 uM pre-treated for 6 hrs prior to LPS-challenge measured after 24 hrs by Griess reaction; type: functional, cell-based; how it was run: as §1
[8] = molecular target: T1, Nuclear factor erythroid 2-related factor 2 (Mus musculus); experiment: Increase in nuclear Nrf2 translocation in LPS-stimulated mouse RAW264.7 cells assessed as cytosolic Nrf2 level at 20 and 40 uM measured up to 120 mins by Western blot analysis; type: cell-based; how it was run: as §2
[9] = system: RAW264.7; experiment: Antiinflammatory activity in LPS-stimulated mouse RAW264.7 cells assessed as reduction in IL-1beta production at 20 and 40 uM pre-treated for 6 hrs prior to LPS-challenge measured after 24 hrs in presence of competitive inhibitor of HO-1 SnPP; type: functional, cell-based; how it was run: as §4
[10] = system: RAW264.7; experiment: Reduction in TNF-alpha mRNA expression in LPS-stimulated mouse RAW264.7 cells at 20 and 40 uM pre-treated for 6 hrs prior to LPS-challenge measured after 24 hrs by real-time PCR analysis; type: functional, cell-based; how it was run: as §5
[11] = system: RAW264.7; experiment: Reduction in iNOS expression in LPS-stimulated mouse RAW264.7 cells at 5 to 40 uM pre-treated for 6 hrs prior to LPS-challenge measured after 24 hrs by western blot analysis; type: functional, cell-based; how it was run: as §1
[12] = system: RAW264.7; experiment: Antiinflammatory activity in LPS-stimulated mouse RAW264.7 cells assessed as reduction in TNF-alpha production at 20 and 40 uM pre-treated for 6 hrs prior to LPS-challenge measured after 24 hrs iin presence of HO-1 competitive inhibitor SnPP; type: functional, cell-based; how it was run: as §4
[13] = system: RAW264.7; experiment: Inhibition of LPS-stimulated NF-kappaB p50 nuclear translocation in mouse RAW264.7 cells at 20 and 40 uM pre-treated for 6 hrs prior to LPS-challenge measured after 30 mins by western blot analysis; type: cell-based; how it was run: as §3
[14] = system: RAW264.7; experiment: Reduction in IL6 mRNA expression in LPS-stimulated mouse RAW264.7 cells at 20 and 40 uM pre-treated for 6 hrs prior to LPS-challenge measured after 24 hrs by real-time PCR analysis; type: functional, cell-based; how it was run: as §5
[15] = system: RAW264.7; experiment: Reduction in IL6 production in LPS-stimulated mouse RAW264.7 cells at 20 and 40 uM pre-treated for 6 hrs prior to LPS-challenge measured after 24 hrs; type: functional, cell-based; how it was run: as §5
[16] = system: RAW264.7; experiment: Reduction in TNF-alpha production in LPS-stimulated mouse RAW264.7 cells at 20 and 40 uM pre-treated for 6 hrs prior to LPS-challenge measured after 24 hrs; type: functional, cell-based; how it was run: as §5
[17] = system: RAW264.7; experiment: Reduction in IL-1beta production in LPS-stimulated mouse RAW264.7 cells at 20 and 40 uM pre-treated for 6 hrs prior to LPS-challenge measured after 24 hrs; type: functional, cell-based; how it was run: as §5
[18] = system: RAW264.7; experiment: Antiinflammatory activity in LPS-stimulated mouse RAW264.7 cells assessed as reduction in PGE2 production at 5 to 40 uM pre-treated for 6 hrs prior to LPS-challenge measured after 24 hrs in presence of HO-1 competitive inhibitor SnPP
[19] = molecular target: T1, Nuclear factor erythroid 2-related factor 2 (Mus musculus); experiment: Activation of Nrf2 in LPS-stimulated mouse RAW264.7 cells assessed as induction of HO-1 protein expression at 5 to 40 uM pre-treated for 6 hrs prior to LPS-challenge measured after 12 hrs by western blot analysis; type: cell-based
How it was run: (§6)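 RAW264.7 macrophages incubated 12 h with compound (5−40 μM). HO-1 mRNA measured, and HO-1 protein by Western blot. Mean ± SD of three experiments; representative blots from three independent experiments.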

[20] = system: RAW264.7; experiment: Antiinflammatory activity in LPS-stimulated mouse RAW264.7 cells assessed as reduction in PGE2 production at 5 to 40 uM pre-treated for 6 hrs prior to LPS-challenge measured after 24 hrs; type: functional, cell-based; how it was run: as §1
[21] = system: RAW264.7; experiment: Reduction in iNOS expression in LPS-stimulated mouse RAW264.7 cells at 5 to 40 uM pre-treated for 6 hrs prior to LPS-challenge measured after 24 hrs by western blot analysis in presence of HO-1 competitive inhibitor SnPP by western blot analysis; type: functional, cell-based; how it was run: as §4
[22] = molecular target: T1, Nuclear factor erythroid 2-related factor 2 (Mus musculus); experiment: Activation of Nrf2 in LPS-stimulated mouse RAW264.7 cells assessed as induction of HO-1 mRNA expression at 5 to 40 uM pre-treated for 6 hrs prior to LPS-challenge measured after 12 hrs; type: cell-based; how it was run: as §6
[23] = system: RAW264.7; experiment: Antiinflammatory activity in LPS-stimulated mouse RAW264.7 cells assessed as reduction in IL6 production at 20 and 40 uM pre-treated for 6 hrs prior to LPS-challenge measured after 24 hrs in presence of HO-1 competitive inhibitor SnPP; type: functional, cell-based; how it was run: as §4
[24] = molecular target: Transcription factor p65 (Mus musculus) (UniProt Q04207); experiment: Inhibition of LPS-stimulated NF-kappaB p65 nuclear translocation in mouse RAW264.7 cells at 20 and 40 uM pre-treated for 6 hrs prior to LPS-challenge measured after 30 mins by western blot analysis; type: cell-based; how it was run: as §3

Transcription factor p65 (Mus musculus), sequence (Q04207 whole entry): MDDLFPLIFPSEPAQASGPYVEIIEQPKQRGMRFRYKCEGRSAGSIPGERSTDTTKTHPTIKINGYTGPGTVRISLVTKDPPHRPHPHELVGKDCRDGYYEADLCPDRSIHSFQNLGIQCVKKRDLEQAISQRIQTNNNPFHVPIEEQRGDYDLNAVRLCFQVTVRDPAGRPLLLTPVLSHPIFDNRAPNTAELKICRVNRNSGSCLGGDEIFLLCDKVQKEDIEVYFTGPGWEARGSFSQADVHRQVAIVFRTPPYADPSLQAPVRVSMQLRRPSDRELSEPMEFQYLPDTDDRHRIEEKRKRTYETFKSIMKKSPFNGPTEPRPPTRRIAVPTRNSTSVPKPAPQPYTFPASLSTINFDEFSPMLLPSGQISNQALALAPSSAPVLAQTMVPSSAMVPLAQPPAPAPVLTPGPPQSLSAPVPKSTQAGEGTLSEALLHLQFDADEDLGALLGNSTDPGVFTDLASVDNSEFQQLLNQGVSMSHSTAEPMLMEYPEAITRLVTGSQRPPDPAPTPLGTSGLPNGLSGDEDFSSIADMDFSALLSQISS

Cc1nc(Cc2ccc(N(C)C=O)cc2)c(C)nc1Cc1ccc(N(C)C=O)cc1
active: Activity [1] Dose-dependent effect | Activity [2] | inhibition [3] | Activity [6] Dose-dependent effect | Activity [7] Dose-dependent effect | Activity [8] | Activity [10] Dose-dependent effect | Activity [11] Dose-dependent effect | inhibition [13] | Activity [14] Dose-dependent effect | Activity [15] Dose-dependent effect | Activity [16] Dose-dependent effect | Activity [17] Dose-dependent effect | Activity [19] | Activity [20] Dose-dependent effect | Activity [22] | inhibition [24]
inactive: Activity [4] | Activity [5] | Activity [9] | Activity [12] | Activity [18] | Activity [21] | Activity [23]
